Assays:
[1] = molecular target: Cyclin-dependent kinase 4/cyclin D1 (Homo sapiens, UniProt P11802); assay: (§1) Inhibition of human CDK4/ Cyclin D1 catalytic subunit expressed in Sf9 insect cells assessed as GST-RB152 fusion protein phosphorylation-associated depletion in ATP level by luminescence assay
Method in brief: (§2)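 Human GST-cyclin D1 co-expressed with CDK4 in Sf-9 cells, purified on glutathione-agarose, eluted and dialysed. Substrate GST-RB152, expressed in E. coli BL21(DE3)pLysS with 4 mM IPTG induction for 4 h at 37 °C. Reaction: 2 µg GST-RB152 and 6 µM ATP in 50 µL Tris pH 7.5/MgCl2/BSA buffer with phosphatase inhibitors and DTT. Started with 200 ng enzyme, 30 min at 30 °C. Read-out Kinase-Glo luminescence of ATP depletion, giving IC50.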

[2] = molecular target: Cyclin-dependent kinase 2 (Homo sapiens, UniProt P24941); assay: Inhibition of human CDK2/ Cyclin A catalytic subunit expressed in Sf9 insect cells assessed as histone H1 phosphorylation-associated depletion in ATP level by luminescence assay
Method in brief: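 Human GST-cyclin A co-expressed with CDK2 in Sf-9 cells, captured on glutathione-agarose, eluted with reduced glutathione, then dialysed. Reaction volume 50 µL in kinase buffer (40 mM Tris pH 7.5, 20 mM MgCl2, 0.1 mg/ml BSA) with 3 µg histone H1 and 6 µM ATP. Also contains 10 mM β-glycerophosphate, 0.1 mM NaF, 0.1 mM orthovanadate and 1 mM DTT. Started with 200 ng enzyme, run 30 min at 30 °C. Remaining ATP read by Kinase-Glo luminescence; IC50 derived from ATP depletion. Compounds from 10 mM DMSO stocks, serially diluted in kinase buffer.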

[3] = molecular target: Cyclin-dependent kinase 4/cyclin D1 (Homo sapiens, UniProt P11802+P24385); assay: as §1; conditions: sf9; method in brief: as §2
Chain of Cyclin-dependent kinase 4/cyclin D1 (Homo sapiens, UniProt P11802+P24385) (P11802 whole entry): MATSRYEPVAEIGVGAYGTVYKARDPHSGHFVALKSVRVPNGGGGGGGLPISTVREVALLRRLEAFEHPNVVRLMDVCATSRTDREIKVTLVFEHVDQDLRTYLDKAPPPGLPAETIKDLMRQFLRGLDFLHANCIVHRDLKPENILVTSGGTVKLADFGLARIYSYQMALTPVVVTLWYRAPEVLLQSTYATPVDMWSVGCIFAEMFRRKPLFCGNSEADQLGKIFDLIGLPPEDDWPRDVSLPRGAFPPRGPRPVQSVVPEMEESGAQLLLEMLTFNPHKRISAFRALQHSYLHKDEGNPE
Chain of Cyclin-dependent kinase 4/cyclin D1 (Homo sapiens, UniProt P11802+P24385) (P24385 whole entry): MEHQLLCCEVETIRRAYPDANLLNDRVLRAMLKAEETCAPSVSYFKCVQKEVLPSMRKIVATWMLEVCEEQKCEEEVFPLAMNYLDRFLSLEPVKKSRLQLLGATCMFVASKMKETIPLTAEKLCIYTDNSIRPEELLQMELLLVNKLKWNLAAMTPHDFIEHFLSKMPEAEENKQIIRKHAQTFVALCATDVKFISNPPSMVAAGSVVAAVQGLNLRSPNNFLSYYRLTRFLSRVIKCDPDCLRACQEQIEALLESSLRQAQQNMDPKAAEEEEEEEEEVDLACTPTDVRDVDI

Chain of Cyclin-dependent kinase 4/cyclin D1 (Homo sapiens, UniProt P11802) (P11802 whole entry, the tested form may be a part): as the sequence (P11802 whole entry) above
Chain of Cyclin-dependent kinase 4/cyclin D1 (Homo sapiens, UniProt P11802) (P24385 whole entry, further chain, the tested form may be a part): as the sequence (P24385 whole entry) above

Row | IC50 [1] [µM] | IC50 ([2]; read-out: IC50) [µM] | IC50 [3] | IC50 ([2]; sf9) | Structure (SMILES)
1 | 136 | 790 | – | – | O=C(C(=O)N1CCc2cc(F)ccc21)c1c[nH]c2ccccc12
2 | 38 | 862 | – | – | Clc1ccc2c(ccn2CCc2c[nH]c3ccc(Cl)cc23)c1
3 | – | – | ND(Insoluble) | ND(Insoluble) | c1ccc2c(c1)CCN2CCCN1CCc2ccccc21
4 | – | – | ND(Insoluble) | ND(Insoluble) | c1ccc2c(c1)CCN2CCCCCCN1CCc2ccccc21
5 | 37 | 940 | – | – | c1ccc2c(c1)ccn2CCn1ccc2ccccc21
6 | 106 | 1210 | – | – | c1ccc2c(c1)ccn2CCCCCCn1ccc2ccccc21
7 | 116 | 1160 | – | – | O=C(C(=O)N1CCc2ccccc21)c1c[nH]c2ccc(F)cc12
8 | 96 | 985 | – | – | O=C(C(=O)N1CCc2ccccc21)c1c[nH]c2ccc(Cl)cc12
9 | 43.5 | 915 | – | – | O=C(C(=O)N1CCc2cc(Cl)ccc21)c1c[nH]c2ccc(Cl)cc12
10 | > 500 | > 500 | – | – | c1ccc2c(c1)ccn2CCc1c[nH]c2ccccc12
11 | 140 | 430 | – | – | Clc1ccc2c(ccn2CCc2c[nH]c3ccccc23)c1
12 | 66 | 1230 | – | – | c1ccc2c(c1)CCN2CCN1CCc2ccccc21
13 | 50 | 200 | – | – | Fc1ccc2[nH]cc(CCn3ccc4ccccc43)c2c1
14 | 45 | 1030 | – | – | c1ccc2c(c1)ccn2CCCCn1ccc2ccccc21
15 | 52 | 950 | – | – | c1ccc2c(c1)ccn2CCCCCn1ccc2ccccc21
16 | 54 | 910 | – | – | Cc1ccc2c(c1)CCN2C(=O)C(=O)c1c[nH]c2ccccc12
17 | – | – | ND(Insoluble) | ND(Insoluble) | c1ccc2c(c1)CCN2CCCCN1CCc2ccccc21
18 | 150 | 400 | – | – | Cc1ccc2[nH]cc(CCn3ccc4ccccc43)c2c1

The remaining lines, values behind:

Row | Structure (SMILES) | IC50 [1] [µM] | IC50 ([2]; read-out: IC50) [µM] | IC50 [3] | IC50 ([2]; sf9)
19 | Cc1ccc2c(ccn2CCc2c[nH]c3ccccc23)c1 | 130 | 500 | – | –
20 | O=C(C(=O)N1CCc2ccccc21)c1c[nH]c2ccccc12 | 122 | 760 | – | –
21 | c1ccc2c(c1)ccn2CCCn1ccc2ccccc21 | 38 | 1070 | – | –
22 | Fc1ccc2c(ccn2CCc2c[nH]c3ccccc23)c1 | 95 | > 500 | – | –
23 | O=C(C(=O)N1CCc2cc(Cl)ccc21)c1c[nH]c2ccccc12 | 69.5 | 1030 | – | –
24 | O=C(C(=O)N1CCc2cc(F)ccc21)c1c[nH]c2ccc(F)cc12 | 48 | 816 | – | –
25 | Cc1ccc2c(c1)CCN2C(=O)C(=O)c1c[nH]c2ccc(C)cc12 | 38 | 710 | – | –
26 | Cc1ccc2c(ccn2CCc2c[nH]c3ccc(C)cc23)c1 | 44 | 960 | – | –
27 | Cc1ccc2[nH]cc(C(=O)C(=O)N3CCc4ccccc43)c2c1 | 41.5 | 951 | – | –
28 | Clc1ccc2[nH]cc(CCn3ccc4ccccc43)c2c1 | > 500 | > 500 | – | –
29 | Fc1ccc2c(ccn2CCc2c[nH]c3ccc(F)cc23)c1 | 73 | 895 | – | –
30 | c1ccc2c(c1)CCN2CCCCCN1CCc2ccccc21 | – | – | ND(Insoluble) | ND(Insoluble)

From ChEMBL document CHEMBL1153510, “Fascaplysin-inspired diindolyls as selective inhibitors of CDK4/cyclin D1” (Bioorg Med Chem, 2009)
